Data published in the RNAGym collection of RNA variant scans (doi:10.1126/science.aae0568).
Variants at the floor of the assay were thinned out.

B1: tRNA (parent)
chain: GUUCCGUUGGCGUAAUGGUAACGCGUCUCCCUCCUAAGGAGAAGACUGCGGGUUCGAGUCCCGUACGGAACG

Variants of: B1
Experiment: yeast fitness relative to wild type (ratio to wild type); higher = fitter; tRNA-Arg(CCU), competitive growth, 37 C, YPD
In short: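 The tRNA-Arg(CCU) gene variants were made by chemical synthesis with a 3% per-site mutation rate at 69 sites and inserted at the native genomic locus of Saccharomyces cerevisiae. After pooling, the strains were competed in YPD at 37°C for 24 hours in six parallel replicates. Gene amplicons from the start population and each end population were read by 100-nucleotide paired-end sequencing, and Darwinian fitness relative to wild type was taken from genotype frequency changes. Genotypes needed ≥ 100 starting reads, and estimates < 0.5 were set to 0.5.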

Point of comparison: GUUCCGUUGGCGUAAUGGUAACGCGUCUCCCACCUAAGGAGAAGAAUGCGGGUUCGGGUCCCGUACGGAACG [U32A C46A A57G], yeast fitness 0.614. Against it:
- GUUCCGUUGGCGUAAUGGUAACGCGUCUCCCAACUAAGGAGAAGAGUGCGGGUUCGAGUCCCGUACGGAACG [U32A C33A C46G] — lower, ≤ 0.5
- GUUCCGUUGGCGUAAUGGUAACGCGUCUCCCACCUAAGGCGAAGACUGCGGGUUCGAGUCCCGUACGGCACG [U32A A40C A69C] — lower, 0.562
- GUUCCGUUGGCGUAAUGGUAACGCGUCUCCCACCUAAGGAGAAGACUGCGGGUUCAAGUCCCGUACGGUACG [U32A G56A A69U] — lower, 0.554
- GUUCCGUUGGCGUAAUGGUAACGCGUCUCCCACCUAAGGAAAAGACUGCGGGUUCGAGUCACGUACGGAACG [U32A G41A C61A] — lower, ≤ 0.5
- GUUCCGUUGGCGUAAUGGUAACGCGUCUCCCACCGUAAGAGAAGACCGCGGGUUCGAGUCCCGUACGGAACG [U32A U35G A36U G38A U47C] — lower, ≤ 0.5
- GUUCCGUUGGCGUAAUGGUAACGCGUCUCCCACCUAAGGAGAGGACUGCGGGAUCGAGUCCCGUACGAAACG [U32A A43G U53A G68A] — lower, ≤ 0.5
- GUUCCGUUGGCGUAAUGGUAACGCGUCUCCCACCUAAGGAGAAGACUGGGGGUUUGAGUCCCGUACGGAACG [U32A C49G C55U] — lower, ≤ 0.5
- GUUCCGUUGGCGUAAUGGUAACGCGUCUCCCACAUAAGGAGAAGACUGCGGGUUCGAGUCCCGUCCGGAACG [U32A C34A A65C] — lower, 0.523
- GUUCCGUUGGCGUAAUGGUAACGCGUCUCCCACCUAAGGAGAAGACUGCGGGCUCGAGUCCCGUACGGCACG [U32A U53C A69C] — lower, ≤ 0.5
- GUUCCGUUGGCGUAAUGGUAACGCGUCUCCCACCUAAGAAGAAGACUGCGGGUACGAGUCCCGUAAGGAACG [U32A G39A U54A C66A] — lower, ≤ 0.5
- GUUCCGUUGGCGUAAUGGUAACGCGUCUCCCACCUAAGGAGCAGACUGCGGGUUCGGGUCCCGUACGGACCG [U32A A42C A57G A70C] — lower, ≤ 0.5
- GUUCCGUUGGCGUAAUGGUAACGCGUCUCCCACCUAAGGAGAAGACUGCGGGUUCGAGUACCGUACGGAACG [U32A C60A] — lower, ≤ 0.5
- GUUCCGUUGGCGUAAUGGUAACGCGUCUCCCACCUAAGGAGAAGACUGAGGGCUCGAGUCCCGUAGGGAACG [U32A C49A U53C C66G] — lower, ≤ 0.5
- GUUCCGUUGGCGUAAUGGUAACGCGUCUCCCACCUAAGGAGAAGAUUGCGGGUUCGAGUCCCGUACGGAACG [U32A C46U] — higher, 0.623
- GUUCCGUUGGCGUAAUGGUAACGCGUCUCCCACCUAAGGAGAAGAAUGCGGGUUCGAGUCCCGUACGGAACG [U32A C46A] — higher, 0.683
- GUUCCGUUGGCGUAAUGGUAACGCGUCUCCCACCUAAGGAGAAGAAUGCGGGUUCGAAUCCCGUACGGAACG [U32A C46A G58A] — lower, ≤ 0.5
- GUUCCGUUGGCGUAAUGGUAACGCGUCUCCCACCUAAGGAGAAGACUGCGGGAUCGAGUCCCGUACGGAACG [U32A U53A] — lower, ≤ 0.5
- GUUCCGUUGGCGUAAUGGUAACGCGUCUCCCACUUAAGGAGAAGACUGCGGGUUGGAGUCCUGUACGCAACG [U32A C34U C55G C62U G68C] — lower, ≤ 0.5
- GUUCCGUUGGCGUAAUGGUAACGCGUCUCCCACCUAAGGAGAAGACUGCAGGUUCGAGUCCCGUACGGAACG [U32A G50A] — higher, 0.783
- GUUCCGUUGGCGUAAUGGUAACGCGUCUCCCACCUAUGGAGAAGCCUGCGGGUUCGAGUCCCGUACGGAACG [U32A A37U A45C] — lower, ≤ 0.5
- GUUCCGUUGGCGUAAUGGUAACGCGUCUCCCACCUAAGGAGUAGACUGCGGGUCCGAGUCCCGUACGGAACG [U32A A42U U54C] — lower, ≤ 0.5
- GUUCCGUUGGCGUAAUGGUAACGCGUCUCCCACCUAAGGAGAAGACUGCGGGUUCGACUCCCCUACGGAACG [U32A G58C G63C] — lower, ≤ 0.5
- GUUCCGUUGGCGUAAUGGUAACGCGUCUCCCACCUAAGGAGAAGACUACGGGUUCGAGUCCCGUACGGAACG [U32A G48A] — higher, 0.673
- GUUCCGUUGGCGUAAUGGUAACGCGUCUCCCACCUAAGGAGAAGAAUGCGGGUUCGAGUCCCGUGAGCAACG [U32A C46A A65G C66A G68C] — lower, ≤ 0.5
- GUUCCGUUGGCGUAAUGGUAACGCGUCUCCCACCUGAGCAGAAGACUGCAGGUUCGAGUCCCGCACGGAACG [U32A A36G G39C G50A U64C] — lower, ≤ 0.5
- GUUCCGUUGGCGUAAUGGUAACGCGUCUCCCACCUAAGGAGAAGACUGCGGGUUCGAGUCUCGUACGGAACG [U32A C61U] — higher, 0.855
- GUUCCGUUGGCGUAAUGGUAACGCGUCUCCCACCUAAGGAGAAGACUGCGGGUUCGAGUCGCGUACGGAACG [U32A C61G] — lower, 0.526
- GUUCCGUUGGCGUAAUGGUAACGCGUCUCCCACCUAAGGAGAAGACUGCGGGUUCGAGUCCUGUACGGAACG [U32A C62U] — higher, 0.645
- GUUCCGUUGGCGUAAUGGUAACGCGUCUCCCACCUAAGGAGAAGACUGCGGGUUCGAGUCCAGUACGGAACG [U32A C62A] — lower, 0.549
- GUUCCGUUGGCGUAAUGGUAACGCGUCUCCCACCUAAGGAGAAGACUGCGGGUCUGAGUCCCGUACGGAACG [U32A U54C C55U] — lower, ≤ 0.5
- GUUCCGUUGGCGUAAUGGUAACGCGUCUCCCACCUAAGGAGAAGACCGCGGGUUCGAGUCCCGUACGGAACG [U32A U47C] — higher, 0.826
- GUUCCGUUGGCGUAAUGGUAACGCGUCUCCCACCUAAGAAGAAGACUGGGGGUUCGAGUCCCGUACGGAACG [U32A G39A C49G] — lower, ≤ 0.5
- GUUCCGUUGGCGUAAUGGUAACGCGUCUCCCACCUAAGAAGAAGACUGCGGGUUCGAGUCCCGUACGGAACG [U32A G39A] — higher, 0.792
- GUUCCGUUGGCGUAAUGGUAACGCGUCUCCCACCUAAGGAGAAGACUGCGGGUUCGAGCCCCGUACGGCACG [U32A U59C A69C] — lower, ≤ 0.5
- GUUCCGUUGGCGUAAUGGUAACGCGUCUCCCACCUAAGGAGAAGACUGCGGGUUCGAGUCGCGUACGGAUCG [U32A C61G A70U] — lower, ≤ 0.5
- GUUCCGUUGGCGUAAUGGUAACGCGUCUCCCACCUAAGGAGAAGACUGCGGGUUCCAGUCCCGUACGGAACG [U32A G56C] — lower, 0.594
